Test results taken from ChEMBL document CHEMBL4266041, “Hydroxybiphenylamide GroEL/ES Inhibitors Are Potent Antibacterials against Planktonic and Biofilm Forms of Staphylococcus aureus” (J Med Chem, 2018).

Experiments:
Staphylococcus aureus [1] = experiment: Antibacterial activity against Staphylococcus aureus ATCC 25923 after 6 to 8 hrs by bacterial proliferation assay; assay type: functional, organism-based
[2] = Cytotoxicity against human THLE3 cells assessed as reduction in cell viability after 48 hrs by Alamar Blue reporter assay; details: 48 h
HSP60/HSP10 = HSP60/HSP10 (Homo sapiens, UniProt P10809); experiment: Inhibition of human N-terminal octa-His-tagged HSP60 expressed in Escherichia coli Rosetta(DE3) pLysS/human HSP10 expressed in Escherichia coli Rosetta(DE3) assessed as reduction in HSP60/HSP10-mediated denatured MDH refolding after 40 to 60 mins by spectrometric analysis
In short: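 Human HSP60/10 refolding of denatured MDH, run the same way as the GroEL/ES-dMDH assay. A binary complex of chaperonin and denatured MDH is formed, and refolding is started with ATP and HSP10. MDH activity is the read-out. DMSO is the negative control. IC50 values from replicate curves are log-averaged after ROUT outlier screening.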

Enterococcus faecium = experiment: Antibacterial activity against Enterococcus faecium ATCC 19434 after 24 hrs by bacterial proliferation assay; assay type: functional, organism-based; details: ATCC 19434, 24 h
Pseudomonas aeruginosa = experiment: Antibacterial activity against Pseudomonas aeruginosa ATCC 10145 after 24 hrs by bacterial proliferation assay; assay type: functional, organism-based; details: ATCC 10145, 24 h
In short: (§1)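 Bacterial growth inhibition in liquid culture. The highest concentration tested was 100 µM. The mean was back-calculated from the average log value. Values above the top concentration were set 0.1 log unit higher.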

Staphylococcus aureus [3] = experiment: Antibacterial activity against methicillin-resistant Staphylococcus aureus ATCC BAA-44 after 6 to 8 hrs by bacterial proliferation assay; assay type: functional, organism-based; details: Staphylococcus aureus, ATCC BAA-44
Enterobacter cloacae = experiment: Antibacterial activity against Enterobacter cloacae subsp. cloacae ATCC 13047 after 24 hrs by bacterial proliferation assay; assay type: functional, organism-based; details: subsp. cloacae ATCC 13047, 24 h; in short: as §1
Acinetobacter baumannii = experiment: Antibacterial activity against Acinetobacter baumannii ATCC 19606 after 24 hrs by bacterial proliferation assay; assay type: functional, organism-based; details: ATCC 19606 = CIP 70.34 = JCM 6841, 24 h; in short: as §1
[4] = target: T1, Thiosulfate sulfurtransferase (Homo sapiens, UniProt Q16762); experiment: Inhibition of refolded rhodanese (unknown origin) preincubated with Escherichia coli GroEL/GroES for 60 mins in absence of compound followed by compound addition by spectrometric analysis
T1 sequence (Q16762 whole entry): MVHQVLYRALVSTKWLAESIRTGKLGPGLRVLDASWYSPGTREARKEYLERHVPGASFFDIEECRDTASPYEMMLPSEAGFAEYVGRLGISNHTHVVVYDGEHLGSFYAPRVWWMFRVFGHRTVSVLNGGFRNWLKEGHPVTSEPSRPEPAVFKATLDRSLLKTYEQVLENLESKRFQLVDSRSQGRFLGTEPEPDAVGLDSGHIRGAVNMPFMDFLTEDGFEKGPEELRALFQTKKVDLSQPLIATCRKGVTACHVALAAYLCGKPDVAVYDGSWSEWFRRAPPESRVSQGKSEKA

[5] = Inhibition of refolded MDH (unknown origin) preincubated with Escherichia coli GroEL/GroES for 45 mins in absence of compound followed by compound addition and measured for 20 to 35 mins by spectrometric analysis
E. coli GroEL/ES [6] = target: T2, E. coli GroEL/ES (Escherichia coli, UniProt P0A6F5); experiment: Inhibition of Escherichia coli GroEL expressed in Escherichia coli DH5alpha/Escherichia coli GroES expressed in Escherichia coli BL21 (DE3) assessed as reduction in GroEL/GroES-mediated denatured MDH refolding after 20 to 40 mins by spectrometric analysis
In short: (§2)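 Uses E. coli GroEL/ES with a denatured MDH or rhodanese reporter. GroEL first forms a binary complex with the denatured reporter. Refolding is started by adding ATP and GroES, then reporter enzyme activity is read. DMSO is the negative control. IC50 values from replicate curves are log-averaged after ROUT outlier screening.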

E. coli GroEL/ES [7] = target: T2, E. coli GroEL/ES; experiment: Inhibition of Escherichia coli GroEL expressed in Escherichia coli DH5alpha/Escherichia coli GroES expressed in Escherichia coli BL21 (DE3) assessed as reduction in GroEL/GroES-mediated denatured rhodanese refolding after 45 mins by spectrometric analysis; in short: as §2
HEK293 = experiment: Cytotoxicity against HEK293 cells assessed as reduction in cell viability after 48 hrs by Alamar Blue reporter assay; details: human, hek293, 48 h
Klebsiella pneumoniae = experiment: Antibacterial activity against Klebsiella pneumoniae ATCC 13883 after 6 to 8 hrs by bacterial proliferation assay; assay type: functional, organism-based; in short: as §1

T2 sequence (P0A6F5 whole entry, looked up): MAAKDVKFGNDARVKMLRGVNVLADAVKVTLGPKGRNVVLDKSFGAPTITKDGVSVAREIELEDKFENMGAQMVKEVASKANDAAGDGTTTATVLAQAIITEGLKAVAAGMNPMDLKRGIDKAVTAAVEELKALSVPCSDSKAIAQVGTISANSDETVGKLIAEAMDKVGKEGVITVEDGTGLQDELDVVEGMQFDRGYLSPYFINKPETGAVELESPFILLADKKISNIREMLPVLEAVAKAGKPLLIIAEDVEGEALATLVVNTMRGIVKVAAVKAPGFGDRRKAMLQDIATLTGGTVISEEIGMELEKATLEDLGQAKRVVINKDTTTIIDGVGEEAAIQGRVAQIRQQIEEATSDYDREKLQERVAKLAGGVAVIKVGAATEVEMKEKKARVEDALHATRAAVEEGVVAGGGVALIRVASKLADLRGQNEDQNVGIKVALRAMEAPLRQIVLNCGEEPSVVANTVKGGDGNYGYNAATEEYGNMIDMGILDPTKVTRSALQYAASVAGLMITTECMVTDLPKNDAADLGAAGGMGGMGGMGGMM
Sequence of HSP60/HSP10 (P10809 whole entry): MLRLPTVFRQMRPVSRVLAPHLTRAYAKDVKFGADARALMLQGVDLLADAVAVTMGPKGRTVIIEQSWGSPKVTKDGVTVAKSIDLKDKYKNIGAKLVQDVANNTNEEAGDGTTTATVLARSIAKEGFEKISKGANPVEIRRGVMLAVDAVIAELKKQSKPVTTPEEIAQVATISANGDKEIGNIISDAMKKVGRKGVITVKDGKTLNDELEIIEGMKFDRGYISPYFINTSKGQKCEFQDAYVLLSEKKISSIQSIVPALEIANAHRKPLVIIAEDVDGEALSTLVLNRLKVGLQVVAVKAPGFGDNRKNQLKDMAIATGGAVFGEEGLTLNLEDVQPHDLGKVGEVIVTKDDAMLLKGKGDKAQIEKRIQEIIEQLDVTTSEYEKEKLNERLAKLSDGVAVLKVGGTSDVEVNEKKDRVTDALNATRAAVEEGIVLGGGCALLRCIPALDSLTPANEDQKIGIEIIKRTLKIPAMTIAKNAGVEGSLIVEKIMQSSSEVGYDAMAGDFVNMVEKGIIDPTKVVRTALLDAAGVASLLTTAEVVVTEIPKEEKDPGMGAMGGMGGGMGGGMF
Sequence of HSP60/HSP10 (P61604 whole entry, further chain): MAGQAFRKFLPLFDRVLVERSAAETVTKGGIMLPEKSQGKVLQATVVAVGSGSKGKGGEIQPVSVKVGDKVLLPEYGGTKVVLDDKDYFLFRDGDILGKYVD

| Compound | EC50 (Staphylococcus aureus [1]) [µM] | CC50 [2] [µM] | IC50 (HSP60/HSP10) [µM] | EC50 (Enterococcus faecium) [µM] | EC50 (Pseudomonas aeruginosa) [µM] | EC50 (Staphylococcus aureus [3]) [µM] | EC50 (Enterobacter cloacae) [µM] | EC50 (Acinetobacter baumannii) [µM] | IC50 [4] [µM] | IC50 [5] [µM] | IC50 (E. coli GroEL/ES [6]) [µM] | IC50 (E. coli GroEL/ES [7]) [µM] | CC50 (HEK293) [µM] | EC50 (Klebsiella pneumoniae) [µM] |
| --- | --- | --- | --- | --- | --- | --- | --- | --- | --- | --- | --- | --- | --- | --- |
| O=C(Nc1ccccc1)c1cccc(Br)c1 | > 100 | > 100 | > 100 | > 100 | > 100 | > 100 | > 100 | > 100 | > 100 | > 63 | > 100 | > 100 | > 100 | > 100 |
| O=C(Nc1cccc(Cl)c1)c1cccc(Br)c1O | 1.3 | 16 | > 100 | > 100 | > 100 | 2 | > 100 | > 100 | > 100 | > 63 | > 100 | > 100 | 32 | > 100 |
| O=C(Nc1cccc(Cl)c1)c1cccc(Br)c1 | 47 | 50 | > 100 | > 100 | > 100 | 68 | > 100 | > 100 | > 100 | > 63 | > 100 | > 100 | 51 | > 100 |
| COc1c(Br)cccc1C(=O)Nc1ccc(Sc2nc3ccccc3s2)cc1 | > 100 | > 100 | > 100 | > 100 | > 100 | > 100 | > 100 | > 100 | > 100 | > 63 | > 100 | > 100 | > 100 | > 100 |
| COc1ccc(Br)cc1C(=O)Nc1ccc(Sc2nc3ccccc3s2)c(Cl)c1 | > 100 | > 100 | > 100 | > 100 | > 100 | > 100 | > 100 | > 100 | > 100 | > 63 | > 100 | > 100 | > 100 | > 100 |
| COc1c(Br)cc(Br)cc1C(=O)Nc1ccc(Sc2nc3ccccc3s2)c(Cl)c1 | > 100 | > 100 | > 100 | > 100 | > 100 | > 100 | > 100 | > 100 | > 100 | > 63 | > 100 | > 100 | > 100 | > 100 |
| COc1ccccc1C(=O)Nc1ccc(Sc2nc3ccccc3s2)cc1 | > 100 | > 100 | > 100 | > 100 | > 100 | > 100 | > 100 | > 100 | > 100 | > 63 | > 100 | > 100 | > 100 | > 100 |
| O=C(Nc1ccccc1)c1cccc(Br)c1O | 6.4 | 56 | > 100 | > 100 | > 100 | 10 | > 100 | > 100 | > 100 | > 63 | > 100 | > 100 | 82 | > 100 |
| COc1ccccc1C(=O)Nc1ccc(Sc2nc3ccccc3s2)c(Cl)c1 | > 100 | > 100 | > 100 | > 100 | > 100 | > 100 | > 100 | > 100 | > 100 | > 63 | > 100 | > 100 | > 100 | > 100 |
| COc1ccc(Br)cc1C(=O)Nc1cccc(Cl)c1 | > 100 | 94 | > 100 | > 100 | > 100 | > 100 | > 100 | > 100 | > 100 | > 63 | > 100 | > 100 | > 100 | > 100 |
| O=C(Nc1ccc(Sc2nc3ccccc3s2)cc1)c1cc(Br)cc(Br)c1 | > 100 | > 100 | > 100 | > 100 | > 100 | > 100 | > 100 | > 100 | > 100 | > 63 | > 100 | > 100 | > 100 | > 100 |
| COc1ccccc1C(=O)Nc1ccccc1 | > 100 | > 100 | > 100 | > 100 | > 100 | > 100 | > 100 | > 100 | > 100 | > 63 | > 100 | > 100 | > 100 | > 100 |
| O=C(Nc1ccccc1)c1cc(Br)ccc1O | 2.8 | 16 | > 100 | > 100 | > 100 | 4.1 | > 100 | > 100 | > 100 | > 63 | > 100 | > 100 | 35 | 78 |
| O=C(Nc1ccc(Sc2nc3ccccc3s2)cc1)c1cccc(Br)c1O | 0.76 | 36 | – | 11 | > 100 | 1.1 | > 100 | 12 | > 100 | > 63 | 33 | 14 | 71 | > 100 |
| COc1c(Br)cccc1C(=O)Nc1ccc(Sc2nc3ccccc3s2)c(Cl)c1 | > 100 | > 100 | > 100 | > 100 | > 100 | > 100 | > 100 | > 100 | > 100 | > 63 | > 100 | > 100 | > 100 | > 100 |
| O=C(Nc1cccc(Cl)c1)c1ccccc1 | > 100 | > 100 | > 100 | > 100 | > 100 | > 100 | > 100 | > 100 | > 100 | > 63 | > 100 | > 100 | > 100 | > 100 |
| O=C(Nc1ccc(Sc2nc3ccccc3s2)c(Cl)c1)c1ccccc1O | 0.31 | 34 | > 100 | 64 | > 100 | 0.45 | > 100 | > 100 | > 100 | > 63 | 42 | 63 | – | > 100 |
| CO[C@H]1/C=C/O[C@@]2(C)Oc3c(C)c(O)c4c(O)c(c(/C=N/N5CCN(C)CC5)c(O)c4c3C2=O)NC(=O)/C(C)=C\C=C\[C@H](C)[C@H](O)[C@@H](C)[C@@H](O)[C@@H](C)[C@H](OC(C)=O)[C@@H]1C [RIFAMPIN] | < 0.05 | – | > 100 | 0.13 | 7.8 | 0.23 | 8.8 | 1.3 | > 100 | > 63 | > 100 | > 100 | – | 11 |
